Assay results published in ChEMBL document CHEMBL2093137, “WHO-TDR NTD Screening”.
≈ marks a conversion by molar mass, not a printed value.

Key:
[1] = WHO-TDR: Cytotoxicity; format: toxicity, cell-based; conditions: human, MRC5 cells
Onchocerca lienalis = assay: WHO-TDR: Onchocerciasis; format: functional; parameters: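 at 12.5 µM on microfilariae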
Outline: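 Microfilariae of Onchocerca ochengi or Onchocerca lienalis, animal pathogens standing in for the human parasite, were exposed to compounds in a whole-organism screen. The compounds came from a 10,000-compound diverse Life Chemicals library filtered for drug-likeness and reactive groups. Results are expressed as percent inhibition and IC50.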

Plasmodium falciparum K1 = assay: WHO-TDR: Malaria; format: functional, organism-based, Homo sapiens; conditions: Erythrocyte
Outline: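 Life Chemicals supplied the diverse library of 10,000 compounds, which had been filtered for drug-likeness and reactive groups. Each was screened against the K1 strain of Plasmodium falciparum at its intra-erythrocytic stage in human red blood cells, using previously published standard procedures and a reference drug as positive control. The table reports IC50 for antiplasmodial potency.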

[2] = tested on: Trypanosoma brucei brucei; assay: WHO-TDR: Human African Trypanosomiasis (HAT); format: functional, organism-based; conditions: Squib-427
Outline: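 Following previously published standard procedures, with reference drugs as positive controls, a whole-organism assay was run against bloodstream-form Trypanosoma brucei, Squib 427 strain. The compounds, 10,000 in all, came from a diverse Life Chemicals library filtered for drug-likeness and reactive groups. Reported values are IC50 for antiparasitic potency.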

Schistosoma mansoni = assay: WHO-TDR: Schistosomiasis; format: functional; parameters: concentration or dose not given beside the values
Outline: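 In this whole-organism assay, larval and/or adult worms of Schistosoma mansoni (Puerto Rican strain) were exposed to compounds from a diverse Life Chemicals library of 10,000 members. A reference drug served as positive control. Activity is stated as percent inhibition and IC50.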

Leishmania infantum = assay: WHO-TDR: Leishmaniasis; format: functional, organism-based, Mus musculus; conditions: Macrophage
Outline: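 IC50 values describe antiparasitic potency in this whole-organism screen. Leishmania infantum MHOM/MA(BE)/67 amastigotes were tested inside murine peritoneal macrophages against a 10,000-compound diverse Life Chemicals library. A reference drug served as positive control.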

Trypanosoma cruzi = assay: WHO-TDR: Chagas disease; format: functional, organism-based, Homo sapiens; conditions: MRC5
Outline: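 Following previously published standard procedures, with a reference drug as positive control, a whole-organism assay was run on Trypanosoma cruzi Tulahuen CL2 beta-galactosidase strain amastigotes inside MRC-5SV2 human lung fibroblast host cells. The 10,000 compounds tested formed a diverse Life Chemicals library filtered for drug-likeness and reactive groups. Results are expressed as IC50 for antiparasitic potency.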

Row | IC50 (Plasmodium falciparum K1) | IC50 [2] | IC50 (Leishmania infantum) | Structure (SMILES) | IC50 [1] | % Inhibition (Onchocerca lienalis) | % Inhibition (Schistosoma mansoni) | IC50 (Trypanosoma cruzi)
1 | 0.848 µg/mL (≈ 2.04 µM) | 0.237 µg/mL (≈ 0.572 µM) | 4.16 µg/mL (≈ 10 µM) | CCOC(=O)CNC(=O)CSc1nnc(NC(=O)c2ccccc2Cl)s1 | 3.81 µg/mL (≈ 9.19 µM) | 13.3% | 0% | 4.41 µg/mL (≈ 10.6 µM)
2 | 1.82 µg/mL (≈ 4.04 µM) | 0.35 µg/mL (≈ 0.779 µM) | 4.72 µg/mL (≈ 10.5 µM) | CCOc1ccc2nc(N(CCN(C)C)C(=O)c3cc4ccccc4cc3OC)sc2c1 | 4.28 µg/mL (≈ 9.53 µM) | 0% | 0% | 0.425 µg/mL (≈ 0.945 µM)
3 | 3.42 µg/mL (≈ 7.7 µM) | 2 µg/mL (≈ 4.51 µM) | 0.466 µg/mL (≈ 1.05 µM) | CN(C)CCCN(C(=O)CCSc1ccccc1)c1nc2cc3c(cc2s1)OCO3 | 3.54 µg/mL (≈ 7.97 µM) | 0% | 0% | 0.416 µg/mL (≈ 0.938 µM)
4 | 8.18 µg/mL (≈ 20.4 µM) | 4.25 µg/mL (≈ 10.6 µM) | 4.25 µg/mL (≈ 10.6 µM) | CN(C)CCCN(C(=O)CCOc1ccccc1)c1nc2c(F)cccc2s1 | 1.94 µg/mL (≈ 4.83 µM) | 0% | 0% | 0.409 µg/mL (≈ 1.02 µM)
5 | 1.45 µg/mL (≈ 2.9 µM) | 0.356 µg/mL (≈ 0.71 µM) | 5.1 µg/mL (≈ 10.2 µM) | CN(C)CCN(C(=O)c1cccc(N2C(=O)CCC2=O)c1)c1nc2ccc(Br)cc2s1 | > 16.1 µg/mL | 0% | 33.3% | 4.94 µg/mL (≈ 9.85 µM)
6 | 2.42 µg/mL (≈ 5.02 µM) | 5.04 µg/mL (≈ 10.4 µM) | 5.04 µg/mL (≈ 10.4 µM) | CN(C)CCCN(C(=O)c1ccc(Br)s1)c1nc2cc3c(cc2s1)OCCO3 | 3.06 µg/mL (≈ 6.35 µM) | 6.7% | 0% | 0.933 µg/mL (≈ 1.93 µM)
7 | > 8.92 µg/mL | > 8.92 µg/mL | > 8.92 µg/mL | Fc1ccccc1CSc1ccc(-c2ccccn2)nn1 | > 8.92 µg/mL | 97% | 8.3% | > 8.92 µg/mL
8 | 1.2 µg/mL (≈ 2.82 µM) | 0.383 µg/mL (≈ 0.902 µM) | 5.12 µg/mL (≈ 12 µM) | O=C(CSc1nnc(NC(=O)c2cccs2)s1)NCc1ccccc1Cl | 4.21 µg/mL (≈ 9.91 µM) | 13.3% | 16.7% | 4.32 µg/mL (≈ 10.2 µM)
9 | 8.18 µg/mL (≈ 16.9 µM) | 4.25 µg/mL (≈ 8.8 µM) | 4.25 µg/mL (≈ 8.8 µM) | O=C(CSc1nnc(NC(=O)c2cc(Cl)ccc2Cl)s1)Nc1ccc2c(c1)OCO2 | 1.94 µg/mL (≈ 4.02 µM) | 13.3% | 0% | 0.409 µg/mL (≈ 0.847 µM)
10 | 0.398 µg/mL (≈ 0.755 µM) | 0.352 µg/mL (≈ 0.668 µM) | 4.54 µg/mL (≈ 8.61 µM) | COc1ccc(CCNC(=O)CSc2nnc(NC(=O)c3cc(Cl)ccc3Cl)s2)cc1OC | 0.526 µg/mL (≈ 0.997 µM) | 13.3% | 8.3% | 0.239 µg/mL (≈ 0.452 µM)
11 | 1.14 µg/mL (≈ 3 µM) | 4.74 µg/mL (≈ 12.4 µM) | 4.74 µg/mL (≈ 12.4 µM) | Cc1csc(NC(=O)CSc2nnc(NC(=O)c3ccco3)s2)n1 | 5.73 µg/mL (≈ 15 µM) | 0% | 0% | 5.1 µg/mL (≈ 13.4 µM)
12 | 1.72 µg/mL (≈ 3.48 µM) | 4.51 µg/mL (≈ 9.14 µM) | 0.451 µg/mL (≈ 0.914 µM) | O=C(CSc1nnc(NC(=O)COc2ccc(Cl)cc2)s1)NCc1ccc2c(c1)OCO2 | 3.34 µg/mL (≈ 6.77 µM) | 13.3% | 0% | 0.433 µg/mL (≈ 0.879 µM)
13 | 1.44 µg/mL (≈ 3.28 µM) | 0.428 µg/mL (≈ 0.975 µM) | 0.467 µg/mL (≈ 1.06 µM) | O=C(CSc1nnc(NC(=O)COc2ccc(Cl)cc2)s1)NCc1ccco1 | 0.462 µg/mL (≈ 1.05 µM) | 6.7% | 0% | 0.408 µg/mL (≈ 0.93 µM)
14 | 3.42 µg/mL (≈ 7.71 µM) | 2 µg/mL (≈ 4.52 µM) | 0.466 µg/mL (≈ 1.05 µM) | O=C(CSc1nnc(NC(=O)COc2ccc(Cl)cc2)s1)NCC1CCCO1 (centres undefined) | 3.54 µg/mL (≈ 7.99 µM) | 13.3% | 0% | 0.416 µg/mL (≈ 0.939 µM)
15 | 2.42 µg/mL (≈ 5.03 µM) | 5.04 µg/mL (≈ 10.5 µM) | 5.04 µg/mL (≈ 10.5 µM) | CN(C)S(=O)(=O)c1ccc(C(=O)Nc2nnc(SCC(=O)NCc3ccco3)s2)cc1 | 3.06 µg/mL (≈ 6.36 µM) | 6.7% | 0% | 0.933 µg/mL (≈ 1.94 µM)
16 | 1.13 µg/mL (≈ 2.69 µM) | 0.456 µg/mL (≈ 1.09 µM) | 4.51 µg/mL (≈ 10.7 µM) | CC(C)(C)C(=O)Nc1nnc(SCC(=O)Nc2ccc(Cl)c(Cl)c2)s1 | 2.84 µg/mL (≈ 6.78 µM) | 0% | 0% | 4.66 µg/mL (≈ 11.1 µM)
17 | > 8.44 µg/mL | > 8.44 µg/mL | 2.73 µg/mL (≈ 5.85 µM) | COc1ccc(Cl)cc1NC(=O)CSc1nnc(NC(=O)Cc2ccc(F)cc2)s1 | > 8.44 µg/mL | 0% | 100% | > 8.44 µg/mL
